An excerpt weighted towards active compounds, which were near 1.5% of everything screened.
dFosB act = enhances mouse delta FosB homodimer DNA binding | P13346 | purified delta FosB, TAMRA-CDK5 oligo fluorescence polarization; percent of positive-control signal above neutral wells | activation, % at 25 µM | 340,000 tested, 0.99% active;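 active = mean activation above about 17%, with every replicate also reaching it, limit read from the data, passing the limit was not always enough; inconclusive = only one of the two conditions met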
RAD52 inh = inhibitors of human RAD52 DNA annealing; recombinant RAD52 DNA annealing, FRET fluorescence; inhibition, % at 18.7 µM; 360,000 tested, 0.46% active; AID 651710;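 active = every replicate showing at least 50% inhibition; inconclusive = mean inhibition at least 50% but not in every replicate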
Target sequence (P43351 whole entry, looked up): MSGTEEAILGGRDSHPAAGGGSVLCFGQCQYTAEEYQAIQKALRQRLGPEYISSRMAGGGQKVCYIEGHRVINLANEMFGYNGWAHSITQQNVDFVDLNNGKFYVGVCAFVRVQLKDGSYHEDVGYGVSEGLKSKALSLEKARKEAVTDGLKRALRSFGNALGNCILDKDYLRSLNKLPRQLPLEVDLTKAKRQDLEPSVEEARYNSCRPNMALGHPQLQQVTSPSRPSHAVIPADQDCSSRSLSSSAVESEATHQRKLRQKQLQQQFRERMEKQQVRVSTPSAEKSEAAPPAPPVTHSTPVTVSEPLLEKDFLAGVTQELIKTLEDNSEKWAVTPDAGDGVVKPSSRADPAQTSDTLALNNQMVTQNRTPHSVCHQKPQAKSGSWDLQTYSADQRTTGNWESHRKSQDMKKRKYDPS
RAD54 branch = RAD54 (human) branch migration inhibition; 360,000 tested, 0.14% active; inhibition, % at 10.4 µM; Q92698; RAD54 Holliday junction branch migration, FAM/BHQ fluorescence;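 active = mean normalized replicate activity at least 40 and at least half of replicates scoring 40 or more; inconclusive = only one of the two criteria met; inactive = mean below 40 and under half of replicates reaching 40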;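 note: 0% = median of neutral control wells and 100% = median of positive control wells; inhibitors cause a drop in the FAM fluorescence signal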
S100A4 inh HTS = blocks human S100A4 binding to myosin IIA peptide | S100A4/TAMRA-MyoIIA peptide fluorescence polarization | inhibition, % at 10.7 µM | 360,000 tested, 0.14% active | AID 652163;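 active = mean inhibition of at least 70% across replicates, with every replicate also reaching that level; inconclusive = mean inhibition reaches 70% but some replicates fall short; inactive = mean inhibition below 70%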
Target sequence (P26447 whole entry, looked up): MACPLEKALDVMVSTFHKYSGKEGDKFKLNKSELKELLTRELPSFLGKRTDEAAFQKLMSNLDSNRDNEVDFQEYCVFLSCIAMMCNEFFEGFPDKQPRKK
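Material: S100A4 monomer (human). Medium: Calcium-containing HEPES buffer, pH 7.2. Probe or stimulus: labelled myosin peptide probe, 5 nM. Compound dosing: one concentration per compound. Timing: polarization read 5 min after assay mix addition, stable 5–60 min. Benchmarks: DMSO as neutral control, TFP as positive control.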
AF4-AF9 inh = inhibitors of human MLL-AF4/AF9 interaction; AlphaScreen, biotin-AF4 peptide binding to FLAG-AF9; 350,000 tested, 0.47% active; P42568; inhibition, % at 10 µM;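 active = every replicate reaching a set inhibition limit, whatever the replicate mean, cut at about 25% in these data; inconclusive = mean inhibition reaches that limit but some replicates miss it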;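 note: 0% = plate neutral control median and 100% = total signal loss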
Alpha interfer = AlphaScreen signal interference counter-screen hit. shares compounds with AF4-AF9 inh. signal luminescence. AC50, µM (top dose mostly 12 µM), inactives show at the top dose activity change, negative = inhibition. 530 tested, 45% active. AID 720494; cut-off not given, nearly all actives have AC50 up to about 14 µM
* marks the source's active call; other numbers are inactive results; i = inactive; ? = inconclusive; . = not tested or not shown; + = active, no number; ! = not active in a repeat.

SMILES	dFosB act	RAD52 inh	RAD54 branch	S100A4 inh HTS	AF4-AF9 inh	Alpha interfer
O=C(C[C@@H]1CC[C@H]2[C@@H](COC[C@@H](O)CN2Cc2cccc(Cl)c2)O1)N1CCCCC1	.	-5	2	3	-5	.
CCOc1ccc(/C=N/Nc2cc(N3CCOCC3)ncn2)c(O)c1	.	4	4	-6	32*	14µM*
CCS(=O)(=O)N[C@@H]1CC[C@@H](CC(=O)NCc2ccccn2)O[C@@H]1CO	.	-29	-13	1	-5	.
COc1ccc(C#Cc2ccc([C@H]3[C@H]4CN(Cc5ccccc5F)CCCCN4[C@H]3CO)cc2)cc1	.	-46	-5	-21	7	.
COc1ccc(NC(=O)N(C)C[C@H]2Oc3c(NC(=O)c4cc(C)nn4C)cccc3C(=O)N([C@H](C)CO)C[C@H]2C)cc1	.	9	6	-4	8	.
CC(=O)c1cccc2c(O)c(C3=Nc4ccccc4C3=O)[nH]c12	-9	.	-5	-12	40*	3.5µM*
CN(C)c1ccnc2c[cH-]cc12.[Fe].c1ccc(-[c-]2[c-](-c3ccccc3)[c-](-c3ccccc3)[c-](-c3ccccc3)[c-]2-c2ccccc2)cc1 (stereo unspecified)	5	-20	0	0	29*!	-13%
COc1cccc(CNc2ccc3[nH]c(=O)[nH]c3c2)c1OCc1ccccc1F	-13	-11	9	-2	41*	-20%
NC(N)=NCCCS(=O)(=O)Nc1ccc(Nc2c3ccccc3nc3cc([N+](=O)[O-])ccc23)cc1	4	5	.	-5	78*	5.6µM*
O=C(NN1C(=O)/C(=C/c2ccc(O)c(O)c2)SC1=S)c1ccccc1	7	i	-18	6	?	-24%
CCN(CC)CCC(c1ccc(N(C)C)cc1)c1c(OC)cc(OC)c2c(-c3ccccc3)cc(=O)oc12 (stereo unspecified)	3	38	14	9	51*	4.8µM*
c1ccc(N=Nc2ccc3cccccc2-3)cc1	5	-15	-3	2	77*	1µM*
O=C(C[C@H]1CC[C@@H]2[C@H](COC[C@@H](O)CN2S(=O)(=O)c2ccc(F)cc2)O1)NCC1CCCCC1	.	89*	8	-48	34*	-19%
C[C@H]1CCCCO[C@H](CN(C)C(=O)Nc2cccc3ccccc23)[C@@H](C)CN([C@@H](C)CO)C(=O)c2cc(N(C)C)ccc2O1	.	7	-5	1	23	.
Cc1ccccc1-c1cc2nc(NCCCN(C)C)n(C)c(=O)c2s1	.	25	12	-7	?	.
COc1ccc(N2CCN(CCCNC(=O)C(=O)c3c(C)n(C)c4ccccc34)CC2)cc1	-6	-29	-1	-3	37*	-20%
CC1NC(=O)NC1CCCCCC(=O)Nc1ccc(F)cc1 (stereo unspecified)	-1	-17	.	-2	93*	0.68µM*
COC(=O)c1ccc2nc(C)cc(Nc3ccc(N(C)C)cc3)c2c1	5	47	41	1	32*	-14%
COc1ccccc1Nc1c2c(nc3ccc(N)cc13)CCCC2	-5	13	11	-3	61*	-21%
C=CCNc1nc(-c2cccs2)c(CC(=O)O)s1	2	-18	-24	-4	0	.
O=C(NC1CCC1)[C@@H]1[C@@H](CO)[C@@H]2Cn3c(ccc(-c4ccccc4F)c3=O)[C@@H]2N1Cc1ccccn1	.	-2	.	4	-2	.
C#CCOCCOCCOCCNc1nc(N2CCN(C(=O)[C@H](CCCCN)n3cc([C@@H](N)CC(N)=O)nn3)CC2)nc(N2CCN(C(=O)[C@H](CCCCN)n3cc([C@@H](N)CC(N)=O)nn3)CC2)n1	10	61*	-21	-4	37*	3%
OC[C@@H]1Nc2ccc(C#Cc3cccc(F)c3)cc2[C@@H]2NCC[C@H]12	.	45	.	-3	?	.
CCN1/C(=C/C(C)=C/c2sc3ccccc3[n+]2CC)Sc2ccccc21	507*	-295	72*	+	66*	6.3µM*
CN(C)c1ccc(C=c2c3ccccc3n3c2cc(-c2ccccc2)[n+]3C)cc1	100*	-12	.	34	43*	4.4µM*
SMILES	dFosB act	RAD52 inh	RAD54 branch	S100A4 inh HTS	AF4-AF9 inh	Alpha interfer
CN1CCN(C(c2ccccn2)c2cc(Cl)c3cccnc3c2O)CC1 (stereo unspecified)	-4	-19	.	2	39*	-7%
COc1ccc(C2CC(=O)Oc3c(C(CCN4CCCC(C)C4)c4ccc(N(C)C)cc4)c(OC)cc(OC)c32)cc1 (stereo unspecified)	-14	12	9	-2	44*	1.8µM*
Cc1ccc(CN2CC(C(=O)Nc3ccc(S(=O)(=O)N4CCCCC4)cc3)CC2=O)cc1 (stereo unspecified)	-14	-24	-5	1	1	.
O=C(c1ccccc1F)N1C[C@H]2O[C@H](CNS(=O)(=O)c3ccccc3)CC[C@H]21	.	-6	.	-10	-4	.
C[C@H](CO)N1C[C@H](C)[C@H](CN(C)Cc2ccccc2)Oc2ccc(N(C)C)cc2CC1=O	.	-3	12	9	2	.
CCN(CC)CCSc1nc2ccccc2c(=S)n1-c1ccccc1	.	3	.	-1	34*	-28%
CN(C)CCCNc1nc2cc(-c3ccn[nH]3)sc2c(=O)n1C	.	43	29	1	-5	.
Cc1cc(OC(=O)c2cc(Cl)ccc2Cl)c([N+](=O)[O-])c(=O)[nH]1	-3	0	-8	-5	-4	.
CN1CCN(C(=O)[C@H]2[C@H](CO)[C@H]3Cn4c(ccc(C5=CCCC5)c4=O)[C@@H]2N3S(C)(=O)=O)CC1	.	-5	1	0	-2	.
Nc1ccccc1Nc1cc(-c2ccccc2)nn1-c1cccc(Cl)c1	2	-9	.	2	31*	-24%
Cc1ccn2c(Nc3ccc4c(c3)OCO4)c(-c3ccccn3)nc2c1	21*	-95	-3	46	32*	9.3µM*
CCCNC(=O)N1CCC2(CC1)CN(C(=O)COC)[C@@H](CO)c1c2c2ccc(OC)cc2n1C	.	6	.	4	-11	.
Cc1ccc2nc(N(CCCN(C)C)C(=O)c3ccc4c(c3)CCCC4)sc2c1	1	.	26	.	.	.
COc1ccccc1N1CCN(/N=C/C=C\c2ccccc2[N+](=O)[O-])CC1	-5	-27	.	0	51*	-19%
CCN(CC)CCNC(=O)c1ccc(NC(=O)c2cccc(S(=O)(=O)N3c4ccccc4CC3C)c2)cc1 (stereo unspecified)	-83	41	10	1	31*	-4%
Cc1ccc(CCNC(=O)C2CCN(S(=O)(=O)c3cccc4nonc34)CC2)cc1	-6	.	-3	.	.	.
COc1ccc2c3c([nH]c2c1)[C@@H](CO)N(S(C)(=O)=O)CC31CCN(C(=O)c2ccncc2)CC1	.	-6	.	6	2	.
O=C(C[C@H]1C[C@H]2c3cc(NC(=O)C4CCOCC4)ccc3O[C@H]2[C@H](CO)O1)NCc1ccc(Cl)cc1	.	-9	-3	-4	-1	.
